An excerpt weighted towards active compounds, which were near 3.5% of everything screened.
ERAP1 HTS inh – blocks human ERAP1 aminopeptidase activity. Q9NZ08. 0.15% of 340,000 active. inhibition, % at 10.7 µM. recombinant ERAP1, Leu-AMC fluorescence, 60 min. AID 652197;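 active means mean replicate inhibition of at least 30%, or all replicates individually reaching that 30% level; inactive means mean below 30% and not every replicate reaching it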;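 further: 0% = neutral control wells and 100% = L-leucinethiol positive control wells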
Cneo AK release – causes C. neoformans cell lysis | 0.2% of 360,000 active | lysis activity, % at 15 µM | adenylate kinase release luminescence, 4 h; normalised: neutral wells 0, clomiphene wells 100 | AID 651654;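 active means mean lysis activity across replicates of at least 80%, whatever share of replicates individually reach that level; inactive means mean lysis activity below 80%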
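Signal: Adenylate kinase release luminescence | Assay system: Log-phase Cryptococcus neoformans yeast cells | Input: Cells at 5 × 10^6 per mL | Buffer or medium: Fresh YPD growth medium | Compound: Single dose | Schedule: Static 4 h at 37 °C with compound, 1 h detection | Controls: Clomiphene | Read-out: Luminescence rise reflecting yeast cell lysis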
Ecoli rRNA inh – inhibitors of bacterial rRNA selective over humanized ribosomes; E. coli WT GFP vs humanized-ribosome RFP mutants, fluorescence, 24 h; active compounds read low; DMSO median 0, no signal -100; GFP signal change (wild-type ribosome), % (test concentration not listed); 1.6% of 350,000 active; AID 720706;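 active means significant combined selectivity score with lowered wild-type GFP, culture density cut under 30%, mutant RFP and density less affected; inactive means any of these conditions unmet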
PGC1a acetyl inh – modulators of PGC1a acetylation | U2OS PGC1a acetylation, AlphaScreen anti-acetyl-lysine; with virally co-expressed GCN5 acetyltransferase | inhibition, % at 15.6 µM | 0.17% of 350,000 active | AID 651687;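 active means every replicate shows inhibition of at least 40%; inconclusive means mean inhibition at least 40% but some replicate below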;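 further: 0% = neutral control wells and 100% = positive control wells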
HIV Env fusion – blocks HIV Env-driven cell-cell fusion; HeLa-JRFL Env/CEM21 cell fusion, luciferase; inhibition, % at 12.3 µM; 1.1% of 360,000 active;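 active means mean replicate inhibition score of at least 50 and every replicate individually at or above 50; inconclusive means only one of the two criteria met; inactive means mean below 50 and not all replicates reaching 50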;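 further: 0% = plate neutral controls and 100% = maraviroc near 300 nM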
FGF22 binding – binders of recombinant human FGF22 by thermal shift; activity (Tm shift, normalised), % at 9.99 µM; SYPRO orange fluorescence; percent of sucrose octasulfate shift, DMSO zero; AID 651658; 1.5% of 340,000 active; Q9HCT0;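 active means mean Tm shift, scaled 0 neutral to 100 positive control, at about 1.3% or above, every replicate too, limit read from the data; inconclusive means no clear call, values can overlap the other calls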
Starred values were filed as active, the others as inactive; u = inconclusive; x = no result given; [ ] = remark or other dose.

SMILES	ERAP1 HTS inh	Cneo AK release	Ecoli rRNA inh	PGC1a acetyl inh	HIV Env fusion	FGF22 binding
CC(=O)OC1c2ccccc2C(=O)N1c1ccccc1C (stereo unspecified)	1	3	7	-1	77*	0
COc1ccc(NC(=O)N(C)C[C@@H]2Oc3cc(-c4ccc(C)cc4)ccc3S(=O)(=O)N([C@@H](C)CO)C[C@H]2C)cc1	-4	1	4	0	-4[16.7 µM]	0
CN1CCN(CC(O)Cn2c3ccccc3c3ccccc32)CC1 (stereo unspecified)	-2	4	-9	-5	u	0
CC(NC(=O)c1ccc(Cl)cc1Cl)C(c1ccccc1)N1CCOCC1 (stereo unspecified)	12	x	1	x	0	0
CN1CC(c2ccccc2Cl)C2(COc3ccccc3C2=O)C12C(=O)Nc1ccccc12 (stereo unspecified)	x	44	x	-13	78*	x
Cc1ccc(CCNC(=O)CNC(=O)c2cccs2)cc1	-3	x	4	-1	-2	0
O=C(O)c1ccccc1-c1ccccc1C(=O)NCc1cccc(C(F)(F)F)c1	0	x	-20	x	-54	1
COc1ccc(C(=O)N(c2ccccc2)c2nccc3ccccc23)cc1OC	x	1	-19*	-9	14	0
CCC1Oc2ccccc2N(CC(=O)NC2CCCCC2C)C1=O (stereo unspecified)	0	0	1	-16	14	0
Cc1[nH]n(C(N)=S)c(=O)c1N=Nc1cccc(C(F)(F)F)c1	-5	x	8	x	-64	0
C[C@@H]1CN([C@@H](C)CO)C(=O)Cc2cc(NC(=O)Nc3ccc(F)cc3)ccc2O[C@H]1CN(C)Cc1ccc(C(F)(F)F)cc1	3	x	2	-3	69*[16.7 µM]	0
CCOC(=O)c1c(NC(C)=O)sc(/C(C)=N/Nc2ccc(C(=O)O)cc2)c1C	-7	1	-17*	8	4	-1
Cc1ccc(N(C(C)C(=O)NCc2ccncc2)S(C)(=O)=O)cc1C (stereo unspecified)	1	-3	10	-4	6	43*
O=S(=O)(c1cccs1)N1CCCCN2[C@@H](CO)[C@@H](c3ccc(C4=CCCC4)cc3)[C@@H]2C1	1	10	-34*	-17	x	0
O=C(/C=C/c1ccc(O)cc1)c1ccc(NC2=C(N3CCCCC3)C(=O)c3ccccc3C2=O)cc1	0	-6	-37*	6	x	0
OCC1CCCN(C(=S)Nc2ccc(Nc3ccccc3)cc2)C1 (stereo unspecified)	0	-8	-27*	-8	-14	-1
CN(C)c1ccc(/C(=N\O)C(F)(F)F)cc1	-1	0	-31*	-11	x	0
Cc1ccn2cc(-c3cccc(S(=O)(=O)N4CCCC4)c3)nc2c1	0	-3	-25*	1	-16	0
COc1cc2c(cc1OC)CN(C(=O)c1ccc(S(=O)(=O)N3CCCC3)cc1)CC2	1	x	-2	-6	5	0
CC(C)[C@H](CN(N=O)[C@@H](Cc1ccccc1)CN(C)N=O)N(CCc1ccccc1)N=O	-2	5	0	13	68*	0
CC(C)NC(=O)Nc1ccc2c(c1)C(=O)N([C@H](C)CO)C[C@H](C)[C@@H](CN(C)C(=O)Nc1ccc(F)cc1)O2	2	-8	2	12	-4[16.7 µM]	0
N/C(=N\N=C\c1ccc(O)cc1)c1nonc1N	-1	x	9	8	-90	44*
O=C(CSCc1ccccc1)Nc1ccc2c(c1)OCO2	x	-3	x	-26	x	x
C/C=C/c1cnc2c(c1)C(=O)N([C@@H](C)CO)C[C@@H](C)[C@H](CN(C)C(=O)C1CCCCC1)O2	0	0	3	-7	-25[16.7 µM]	0
COc1ccc2[nH]c(=O)c(CN(Cc3nnnn3Cc3ccccc3)CC3CCCO3)cc2c1 (stereo unspecified)	x	1	x	7	112*	x
SMILES	ERAP1 HTS inh	Cneo AK release	Ecoli rRNA inh	PGC1a acetyl inh	HIV Env fusion	FGF22 binding
Cc1cc(NC(=O)CSc2nc(CCC3CCCC3)nc3ccccc23)no1	x	-1	x	3	19	x
C=CCn1c(COc2cccc(C)c2)nnc1SCn1nnc2ccccc2c1=O	-4	5	-43*	x	x	0
O=C(Nc1ccc(Cl)cc1)Nc1cnccn1	x	x	x	x	-18	x
Cc1cc(C(=O)Nc2ccc3c(c2)OCCO3)c2ccccc2n1	-4	x	12	3	14	0
OCCNc1ncnc2c1ncn2[C@H]1CN(Cc2ccc(-c3ccccc3)cc2)C[C@@H](CO)O1	2	0	-1	x	x	x
CN(C)CC1CC/C(=C\c2ccc(O)cc2)C1=O (stereo unspecified)	2	x	-31*	x	-58	0
COc1ccccc1-n1cc(CN2CCN(CC=C(C)C)C(CCO)C2)cn1 (stereo unspecified)	-2	-1	13	-4	9	0
c1ccc(CCNc2ncnc3c2cnn3-c2ccccc2)cc1	0	-3	-53*	-8	x	x
CC(=O)NCCC(=O)N1CCCC(C(=O)c2ccc3c4c(cccc24)CC3)C1 (stereo unspecified)	-6	8	2	-1	3	0
CC(C)(C)n1nnnc1C(c1cccs1)N1CCCC2(CCCCC2)C1 (stereo unspecified)	1	0	9	-4	x	0
O=C1N/C(=N\N=C\c2cccs2)SC1Cc1cccc(Cl)c1 (stereo unspecified)	x	x	x	x	-2	x
C[C@H](CO)N1C[C@H](C)[C@@H](CN(C)Cc2cccc(F)c2)Oc2ncc(-c3ccccc3F)cc2C1=O	1	56	-3	-21	11[16.7 µM]	0
Cc1cc(Cn2nc(C(=O)NCC3CC3)cc2-c2ccccc2)on1	-8	0	-27*	-4	21	0
CN1C2=NCCN2C(=O)c2cc(Cl)ccc21	111*	x	3	x	-13	0
COc1ccccc1OCCn1cc(C(=O)c2ccco2)c2ccccc21	x	0	x	x	-5	x
Cc1ccccc1Nc1c(-c2ccccn2)nc2ccccn12	2	11	-54*	3	-113	0
